Active and inactive are the calls of the source. The calls are words filed in the database; no cut-off is given here.
Columns and labels:
HT-29 [1] = test: Cell cycle distribution in human HT-29 cells assessed as accumulation at S phase at 0.1 uM after 6 hrs by flow cytometry; type: functional, cell-based
Summary of the method: (§1)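 HT-29 cells were exposed to vehicle or compound for 6, 12, 24 or 48 h. Attached and floating cells were collected by trypsin-EDTA, fixed in 70% ethanol, and treated with 0.1% Triton X-100 for 30 min. They were stained with 50 μg/mL PI plus 50 μg/mL RNase A for 30 min in the dark at room temperature. 10000 cells were read by FL2 at 488 nm excitation. S-phase and sub-G1 (apoptotic) fractions are expressed as % of total cells.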

HT-29 [2] = test: Cell cycle distribution in human HT-29 cells assessed as accumulation at S phase at 0.1 uM after 12 hrs by flow cytometry; type: functional, cell-based; summary of the method: as §1
HT-29 [3] = test: Cell cycle distribution in human HT-29 cells assessed as accumulation at S phase at 0.1 uM after 24 hrs by flow cytometry; type: functional, cell-based; summary of the method: as §1
HT-29 [4] = test: Induction of apoptosis in human HT-29 cells assessed as increase in accumulation at sub-G1 phase at 0.1 uM after 48 hrs by flow cytometry; type: functional; summary of the method: as §1
[5] = Cytotoxicity against p53-deficient human Hep3B cells after 48 hrs by SRB assay; type: functional, cell-based, Hep 3B2
Summary of the method: (§2)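 Cell lines came from CCRC, Taiwan. Cells were seeded at about 5 × 10^3 per well and left overnight. They were then given serum-free medium containing 0-10 μM compound (0.08-10 μM serial dilutions) for 48 h at 37 °C. Cells were fixed with TCA (10% final), stained with SRB (0.4% final), and the dye was dissolved in 10 mM Tris with A515 read. IC50 was taken from a fitted log concentration-response curve.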

K562 = test: Cytotoxicity against p53-deficient human K562 cells after 48 hrs by SRB assay; type: functional, cell-based; conditions: K562, 48 h
HT-29 [6] = test: Cytotoxicity against human HT-29 cells expressing p53 mutant after 48 hrs by SRB assay; type: functional, cell-based; conditions: HT-29, 48 h; summary of the method: as §2
HepG2 = test: Cytotoxicity against human HepG2 cells expressing wild type p53 after 48 hrs by SRB assay; type: functional, cell-based; conditions: HepG2, 48 h; summary of the method: as §2
PC-3 = test: Cytotoxicity against p53-deficient human PC3 cells after 48 hrs by SRB assay; type: functional, cell-based; conditions: PC-3, 48 h; summary of the method: as §2
HT-29 [7] = test: Cell cycle distribution in human HT-29 cells assessed as accumulation at sub-G1 phase at 0.1 uM after 48 hrs by flow cytometry; type: functional, cell-based; summary of the method: as §1
THP-1 = test: Cytotoxicity against human THP1 cells expressing p53 mutant after 48 hrs by SRB assay; type: functional, cell-based; conditions: THP-1, 48 h
U-937 = test: Cytotoxicity against human U937 cells expressing p53 mutant after 48 hrs by SRB assay; type: functional, cell-based; conditions: U-937, 48 h
[8] = Cytotoxicity against estrogen receptor-negative human […] cells expressing p53 mutant after 48 hrs by SRB assay; type: functional, cell-based; summary of the method: as §2
HT-29 [9] = test: Cell cycle distribution in human HT-29 cells assessed as accumulation at S phase at 0.1 uM after 48 hrs by flow cytometry; type: functional, cell-based; summary of the method: as §1
AGS = test: Cytotoxicity against human AGS cells expressing wild type p53 after 48 hrs by SRB assay; type: functional, cell-based; summary of the method: as §2
MCF7 = test: Cytotoxicity against estrogen receptor-positive human MCF7 cells expressing wild type p53 after 48 hrs by SRB assay; type: functional, cell-based; conditions: MCF7, 48 h; summary of the method: as §2
HT-29 [10] = test: Antitumor activity against human HT-29 cells xenografted in athymic BALB/c nude mouse at 5 mg/kg, ip for 2 days measured after 30 days relative to placebo control; type: functional; conditions: route intraperitoneal
Summary of the method: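 Female athymic BALB/c nude mice (35-40 days old, 18-22 g). HT-29 tumours first grown from 1 × 10^7 cells injected s.c. in the axillary fossa, then excised and transplanted. Treatment started at 100-300 mm3. Groups of n=6 were dosed i.p. daily in 400 μL: saline for 10 days, 5 mg/kg for 2 days, or 75/150 mg/kg for 10 days. Caliper volume was V=1/2·a·b². Values are relative to start volume, compared with placebo by Student's t test, and mice were killed on day 30.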

A549 = test: Cytotoxicity against human A549 cells expressing wild type p53 after 48 hrs by SRB assay; type: functional, cell-based; conditions: A549, 48 h; summary of the method: as §2
HeLa = test: Cytotoxicity against p53-deficient human HeLa cells after 48 hrs by SRB assay; type: functional, cell-based; summary of the method: as §2
[11] = target: T1, DNA topoisomerase 1 (Homo sapiens) (UniProt P11387); test: Induction of human topoisomerase 1-mediated chromosomal DNA strand breaks in HT-29 cells at 10 uM after 1 hr by comet assay; type: cell-based
T1 sequence (whole entry): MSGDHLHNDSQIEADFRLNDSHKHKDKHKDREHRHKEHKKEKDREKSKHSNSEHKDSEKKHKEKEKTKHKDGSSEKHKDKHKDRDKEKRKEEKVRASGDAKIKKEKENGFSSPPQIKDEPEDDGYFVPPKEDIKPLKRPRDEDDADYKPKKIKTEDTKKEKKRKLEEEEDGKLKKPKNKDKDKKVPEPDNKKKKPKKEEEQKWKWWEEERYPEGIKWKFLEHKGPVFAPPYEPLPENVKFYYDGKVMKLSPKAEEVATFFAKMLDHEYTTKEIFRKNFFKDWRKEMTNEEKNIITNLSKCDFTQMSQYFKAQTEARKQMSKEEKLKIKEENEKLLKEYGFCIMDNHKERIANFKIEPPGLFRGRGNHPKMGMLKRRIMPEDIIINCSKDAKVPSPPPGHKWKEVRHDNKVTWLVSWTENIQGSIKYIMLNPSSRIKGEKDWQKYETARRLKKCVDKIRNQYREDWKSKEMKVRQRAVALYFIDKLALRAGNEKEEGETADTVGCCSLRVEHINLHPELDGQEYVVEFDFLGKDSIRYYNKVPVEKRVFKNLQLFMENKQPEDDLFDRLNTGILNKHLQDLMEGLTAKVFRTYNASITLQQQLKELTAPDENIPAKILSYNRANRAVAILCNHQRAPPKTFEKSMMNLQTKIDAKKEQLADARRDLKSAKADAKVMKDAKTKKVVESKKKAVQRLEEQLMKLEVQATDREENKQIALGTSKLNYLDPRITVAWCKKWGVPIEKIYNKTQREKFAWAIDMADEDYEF
Summary of the method: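 HT-29 cells were seeded at 1 × 10^4 per well and attached overnight, then treated for 1 h. Untreated cells served as negative control. Cells in low-melting agarose on precoated slides were lysed at pH 10.5 for 30 min at 4 °C and unwound in 300 mM NaOH/1 mM EDTA (pH >13) for 30 min at 4 °C. Electrophoresis ran 10 min at 16 V, with SYBR Gold staining. Read-out was mean % tail DNA from ≥50 nuclei, duplicates in three independent experiments.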

SMILES	Activity (HT-29 [1])	Activity (HT-29 [2])	Activity (HT-29 [3])	Activity (HT-29 [4]) [%]	GI50 [5] [nM]	IC50 [5] [nM]	IC50 (K562) [nM]	GI50 (HT-29 [6]) [nM]	IC50 (HT-29 [6]) [nM]	GI50 (HepG2) [nM]	IC50 (HepG2) [nM]	GI50 (PC-3) [nM]	IC50 (PC-3) [nM]	Activity (HT-29 [7])	IC50 (THP-1) [nM]	IC50 (U-937) [nM]	GI50 [8] [nM]	IC50 [8] [nM]	Activity (HT-29 [9])	GI50 (AGS) [nM]	other results
CC[C@@]1(O)C(=O)OCc2c1cc1n(c2=O)Cc2cc3c(CN(C)C)c(O)ccc3nc2-1 [TOPOTECAN]	Active	Active	Active	40.5	400	1400	1700	80	400	1200	1600	1300	2000	Active	1500	1100	900	2000	Active	100	IC50 (AGS): 300 nM; GI50 (MCF7): 800 nM; IC50 (MCF7): 2000 nM; Activity (HT-29 [10]): 76%; GI50 (A549): 900 nM; IC50 (A549): 1900 nM; GI50 (HeLa): 80 nM; IC50 (HeLa): 1600 nM
CC[C@@]1(O)C(=O)OCc2c1cc1n(c2=O)Cc2cc3ccccc3nc2-1 [CAMPTOTHECIN]	Active	Active	Active	44.8	10	60	1400	30	400	100	200	700	1400	Active	600	300	80	1700	Active	10	Activity [11]: 84%; IC50 (AGS): 20 nM; GI50 (MCF7): 10 nM; IC50 (MCF7): 1100 nM; GI50 (A549): 10 nM; IC50 (A549): 40 nM; GI50 (HeLa): 40 nM; IC50 (HeLa): 200 nM

Source: ChEMBL document CHEMBL1153527, “Discovery of a novel series of quinolone and naphthyridine derivatives as potential topoisomerase I inhibitors by scaffold modification” (J Med Chem, 2009)
